Published values collected from several papers.
Each line is one published result; the experiments were not run side by side. pKi: −log10 of the molar value.
ADRA2A: Alpha-2A adrenergic receptor (ADRA2A, Homo sapiens, UniProt P08913)
CA1: Carbonic anhydrase 1 (CA1, Homo sapiens, UniProt P00915)
CA2: Carbonic anhydrase 2 (CA2, Homo sapiens, UniProt P00918)

SMILES | target | read-out | action | technique | pKi
Cc1cc(Oc2ncccc2CN2CCN(c3ccccn3)CC2)ccc1-c1c(C)c(=O)[nH]c(=O)n1C | ADRA2A | ligand displacement | – | radioligand | 6.91
Nc1ccc(S(=O)(=O)c2ccc(N)cc2)cc1 | CA1 | enzyme activity | inhibitor | – | 4.94
CCN1/C(=C/C(C)=O)Sc2ccc(F)cc21 | ADRA2A | ligand displacement | – | radioligand | 4.30
COc1ccnc(C[S+]([O-])c2nc3ccc(OC(F)F)cc3[nH]2)c1OC (stereo not drawn) | CA2 | enzyme activity | inhibitor | absorbance | 5.06
NS(=O)(=O)c1nnc(NC(=O)CN2CCC(F)CC2)s1 | CA1 | enzyme activity | inhibitor | stopped-flow | 7.17
O=C(NCc1cn(-c2ccc([N+](=O)[O-])cc2)nn1)c1ccc(=O)oc1 | CA1 | enzyme activity | inhibitor | stopped-flow | < 4.00
Cc1cc(Oc2ncccc2CN2CCN(c3ccccc3[N+](=O)[O-])CC2)ccc1-c1c(C)c(=O)[nH]c(=O)n1C | ADRA2A | ligand displacement | – | radioligand | 6.84
Cc1ccc(-n2cc(COC(=O)c3ccc(=O)oc3)nn2)cc1 | CA1 | enzyme activity | inhibitor | stopped-flow | < 4.00
CCOCCn1c(C2CCN(CCc3ccc(C(C)(C)C(=O)O)cc3)CC2)nc2ccccc21 | CA1 | enzyme activity | inhibitor | – | 5.02
COc1ccc(-n2cc(CNC(=O)c3ccc(=O)oc3)nn2)cc1 | CA1 | enzyme activity | inhibitor | stopped-flow | < 4.00
Cc1cc(Oc2ncccc2CN2CCN(c3ccc(F)c(F)c3)CC2)ccc1-c1c(C)c(=O)[nH]c(=O)n1C | ADRA2A | ligand displacement | – | radioligand | 6.38
CC1=C(/C=C/C(C)=C/C=C/C(C)=C\C(=O)O)C(C)(C)CCC1 | CA1 | enzyme activity | inhibitor | – | 5.24
Cc1cccc(CC(=O)Nc2nnc(S(N)(=O)=O)s2)c1 | CA1 | enzyme activity | inhibitor | stopped-flow | 7.37
Cc1cc(Oc2ncccc2CN2CCN(c3ccc([N+](=O)[O-])cc3C(F)(F)F)CC2)ccc1-c1c(C)c(=O)[nH]c(=O)n1C | ADRA2A | ligand displacement | – | radioligand | 5.68
CC(C)(C(=O)O)c1ccc(C(O)CCCN2CCC(C(O)(c3ccccc3)c3ccccc3)CC2)cc1 (stereo not drawn) | CA1 | enzyme activity | inhibitor | – | 4.88
NS(=O)(=O)c1nnc(NC(=O)C2CCC3(CCCCC3)C2)s1 (stereo not drawn) | CA2 | enzyme activity | inhibitor | stopped-flow | 7.40
O=C(NCc1cn(-c2ccccc2)nn1)c1ccc(=O)oc1 | CA1 | enzyme activity | inhibitor | stopped-flow | < 4.00
Cc1cc(Oc2ncccc2CN2CCN(c3cccc(C)c3C)CC2)ccc1-c1c(C)c(=O)[nH]c(=O)n1C | ADRA2A | ligand displacement | – | radioligand | 7.38
Nc1nc2c(ncn2COCCO)c(=O)[nH]1 | CA2 | enzyme activity | inhibitor | absorbance | 5.06
Cc1cc(Oc2ncccc2CN2CCN(c3ccccc3Cl)CC2)ccc1-c1c(C)c(=O)[nH]c(=O)n1C | ADRA2A | ligand displacement | – | radioligand | 7.10
CC[C@H]1OC(=O)[C@H](C)[C@@H](O[C@H]2C[C@@](C)(OC)[C@@H](O)[C@H](C)O2)[C@H](C)[C@@H](O[C@@H]2O[C@H](C)C[C@H](N(C)C)[C@H]2O)[C@](C)(O)C[C@@H](C)CN(C)[C@H](C)[C@@H](O)[C@]1(C)O | CA2 | enzyme activity | inhibitor | absorbance | 5.09
CC1(C)CCN(CC(=O)Nc2nnc(S(N)(=O)=O)s2)CC1 | CA2 | enzyme activity | inhibitor | stopped-flow | 7.51
Cc1ccc(-n2cc(CNC(=O)c3ccc(=O)oc3)nn2)cc1 | CA1 | enzyme activity | inhibitor | stopped-flow | < 4.00
COc1ccc(N2CCN(Cc3cccnc3Oc3ccc(-c4c(C)c(=O)[nH]c(=O)n4C)c(C)c3)CC2)cc1 | ADRA2A | ligand displacement | – | radioligand | 5.88
Cc1ccc(OC(=O)c2ccc(=O)oc2)cc1 | CA1 | enzyme activity | inhibitor | stopped-flow | < 4.00
CC(C(=O)Nc1nnc(S(N)(=O)=O)s1)C1CCCCC1 (stereo not drawn) | CA2 | enzyme activity | inhibitor | stopped-flow | 7.74
Cc1cc(Oc2ncccc2CN2CCN(c3cccc(Cl)c3)CC2)ccc1-c1c(C)c(=O)[nH]c(=O)n1C | ADRA2A | ligand displacement | – | radioligand | 6.79
